# Bioassay records: PubChem, several laboratories
# Only some compounds are listed: those with a hit (about 1.8% of all), similar ones and a draw of the others.
# proCasp3 act = procaspase-3 (human) activation; P42574; recombinant procaspase-3 D3A, Ac-DEVD-pNA absorbance 405 nm; activation, % at 8.5 µM; 330,000 compounds, 0.11% hits;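 active = activation above the mean of all tested compounds plus 3 SD, cut at about 21% in these data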;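 note: 0% = DMSO alone and 100% = DMSO wells spiked with extra 5 µM PC-3 D3A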
#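 System: Procaspase-3 D3A mutant. Medium: Zinc-free 300 mM NaCl, 50 mM HEPES, 0.01% Triton X-100. Schedule: 1 h preincubation plus 2 h reaction at 25 °C. Measured by: 405 nm absorbance of p-nitroaniline, reads at 0 and 120 min. Read-out: percent activation relative to control range.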
# procasp7 counter = counter-screen for procaspase-3 activators: activators of human procaspase-7. P55210. recombinant procaspase-7, Ac-DEVD-pNA absorbance 405 nm; D23A/D198A/D206A triple mutant, cannot self-cleave; scale: DMSO 0, 5 µM enzyme 100. activation, % at 8.5 µM. 330,000 compounds, 0.093% hits. AID 463210;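 active = percent activation above the screen-wide mean plus 3 SD, cut at about 25% in these data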
#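 Material: Procaspase-7 triple mutant (PC-7 D3A) | Quantity: 2 µM procaspase-7 mutant as dispensed | Reagent: DEVD-pNA substrate | Times: 1 h preincubation, 2 h reaction | Technique: 405 nm absorbance of p-nitroaniline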
# ZTA DNA inh = blocks Epstein-Barr virus ZTA, an EBNA-1 counter-screen; inhibition, % at 11 µM; P03206; 320,000 compounds, 0.15% hits; ZTA-DNA binding, fluorescence polarization; in the data active = inhibition above about 33%
# EBNA-1 inhibitor = blocks EBNA-1 binding to DNA; EBNA-1 DNA binding, fluorescence polarization; inhibition, % at 14.8 µM; 300,000 compounds, 0.34% hits; in the data active = inhibition above about 28%
# GSTO1 inh = GSTO1 inhibition, counter-screen for RBBP9 inhibitors; P78417; recombinant GSTO1, activity-based probe fluorescence polarization; inhibition, % at 5.96 µM; 300,000 compounds, 1.1% hits; AID 1974;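 active = inhibition above the campaign mean inhibition plus 3 SD, cut at about 35% in these data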;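 note: 0% = GSTO1-1 with DMSO and 100% = wells lacking GSTO1-1 enzyme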
# Apaf-1 inh = blocks human Apaf-1 apoptosome activity; reconstituted apoptosome caspase-3 activity, DEVD-Rh110 fluorescence; inhibition, % at 20 µM; 330,000 compounds, 0.71% hits; active = inhibition of at least 40% at 20 µM;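 note: plate controls were DMSO wells for no effect and DEVD-CHO caspase inhibitor wells for full effect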
#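 System – cell-free apoptosome with Apaf-1, procaspase-3 and caspase-9 · Buffer or medium – pH 7.5 Hepes buffer with CHAPS, BSA, DTT · Also added – cytochrome c with DEVD-Rh110 · Times – 30 min compound preincubation, 50 min activation, room temperature · Technique – Rh110 fluorescence intensity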
# proCasp7 act trip = counter-screen for procaspase-3 activators: activators of human procaspase-7. 210 tested, under 10 active. recombinant procaspase-7, Ac-DEVD-pNA absorbance; asp23/198/206-to-Ala mutant, cannot self-cleave. AID 488941. shares compounds with proCasp3 act. activation, % at 8.5 µM;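 active = mean activation above a set limit taken from an earlier procaspase-7 screen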;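 note: 0% = DMSO wells and 100% = DMSO plus 5 µM procaspase-7 enzyme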
# procasp3 conf = confirmation of human procaspase-3 activators; activation, % at 8.5 µM; shares compounds with proCasp3 act; AID 488954; recombinant PC-3 D3A, Ac-DEVD-pNA absorbance 405 nm; 100% is higher-enzyme control; 210 compounds, 10% hits;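 active = mean activation above a set limit carried over from the earlier primary screen, cut at about 22% in these data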
# The depositor's hits bear a star; x = no result given.
SMILES,proCasp3 act,procasp7 counter,ZTA DNA inh,EBNA-1 inhibitor,GSTO1 inh,Apaf-1 inh,proCasp7 act trip,procasp3 conf
O=C(CN1C(=O)C(=O)N(C2CCCC2)C1=O)Nc1cc(Cl)ccc1[N+](=O)[O-],1,14,x,x,x,-4,x,x
CCOc1ccc(N(CC(=O)NC2CCCCC2)S(=O)(=O)c2ccccc2)cc1,3,-8,-20,-1,4,19,x,x
O=C(N/N=C\c1c(O)ccc2ccccc12)c1ccc(O)cc1,21*,3,3,-8,-3,14,-14,-15
OCCNc1ncnc2c1c(-c1ccccc1)c(-c1ccccc1)n2Cc1ccco1,1,0,14,8,-4,2,x,x
CC1C(=O)N2CCCc3cc(NC(=O)CC(C)(C)C)cc1c32 (configuration not stated),-5,3,-3,-23,-2,-7,x,x
CCn1c(NCc2cccc(OC)c2OC)nc2ccccc21,22*,17,-11,-4,-2,0,4,2
COc1cc2c(cc1OC)CN(C(=O)c1cc(Cl)nc(Cl)c1)CC2,11,-1,4,5,0,8,x,x
CC(=O)c1c(C)[nH]c(C(=O)OCC(=O)N2c3ccccc3NC(=O)C2(C)C)c1C,30*,24,-6,-9,-7,-9,1,5
C#CCOCCOCCOCCNc1nc(N2CCN(C(=O)[C@H]([C@@H](C)CC)n3cc(CCCCN)nn3)CC2)nc(N2CCN(C(=O)[C@H](CCCCN)n3cc(CC(C)O)nn3)CC2)n1 (some centres not stated),-4,4,-15,1,2,17,x,x
Cc1ccccc1NC(=O)Cn1nc(C(=O)O)c2ccccc2c1=O,-7,7,1,-2,4,1,x,x
Cn1c(SCc2ccccc2F)nc2ccccc2c1=O,22*,6,8,2,-1,17,1,3
COc1cccc(NC(=O)CN(C)C(C)C(=O)N2CCCC2)c1 (configuration not stated),-1,-4,1,x,x,-14,x,x
Cc1c(-c2ccc(OCc3ccccc3)cc2)nc2ccccc2c1C(=O)O,1,11,11,10,14,1,x,x
COc1ccc(-n2c(CCc3ccccc3)nnc2SCC(=O)NCc2ccccc2)cc1,59*,-4,-1,8,-2,11,0,4
CC(=O)OCCCNc1cc(Sc2ccc(C)cc2)c2nonc2c1[N+](=O)[O-],5,-3,5,-22,6,19,x,x
Cc1ccc(S(=O)(=O)Nc2ccc(-c3nc4ccc(C)cc4s3)cc2)cc1,23*,23,-17,-8,2,1,13,13
CC(Sc1nncs1)C(=O)Nc1ccc2c(c1)OCCO2 (configuration not stated),22*,3,9,3,7,-3,-1,7
COc1ccc(OC)c(/C=C/C(=O)OCC(=O)Nc2cccc(Oc3ccccc3)c2)c1,23*,17,10,14,-9,6,-22,-14
CN(C)/C=N/C1=C(C#N)C(c2ccc(Br)cc2)c2ccc3ccccc3c2O1 (configuration not stated),29*,14,-7,1,-2,26,-22,-10
CCC(=O)c1ccc(OCC(=O)c2ccc3c(c2)NC(=O)CO3)cc1,23*,4,2,22,-2,-18,4,4
CN1/C(=C/C(=O)c2ccc(Cl)cc2)Sc2cc3c(cc21)OCO3,40*,11,3,-1,2,11,-13,2
Cc1ccnc2nc(C(=O)OCC(=O)N(Cc3ccccc3)C(C)(C)C)nn12,6,-1,x,x,x,-4,x,x
O=C(N/C(=C/c1ccccc1Cl)C(=O)N1CCCCC1)c1ccco1,-2,3,1,-1,3,-4,x,x
Cc1cc(OCC(=O)OCC(=O)NC2CCCCC2C)ccc1Cl (configuration not stated),6,-10,-15,x,x,5,x,x
COc1ccc(C2CC(c3ccc(Cl)cc3)=NN2c2ccc(S(N)(=O)=O)cc2)cc1 (configuration not stated),33*,8,x,x,x,17,-23,-12
SMILES,proCasp3 act,procasp7 counter,ZTA DNA inh,EBNA-1 inhibitor,GSTO1 inh,Apaf-1 inh,proCasp7 act trip,procasp3 conf
O=C1Cc2ccccc2N1c1ccccc1,4,10,4,2,2,11,x,x
O=C(CSc1nnnn1-c1ccccc1)Nc1ccc(Cl)cc1,27*,13,8,7,18,-1,1,4
O=C1C2C(c3ccccc3)=NN(c3ccccc3)C2C(=O)N1c1ccccc1 (configuration not stated),23*,25,2,4,-7,5,36*,47*
CCCCn1c(N)c(N(CC)C(=O)c2cccc(S(=O)(=O)N3CCN(C)CC3)c2)c(=O)[nH]c1=O,24*,6,-1,5,8,3,4,7
O=C(NCCCn1ccnc1)c1ccc(OCC(F)(F)F)cc1,-1,2,-8,7,6,8,x,x
N=c1c(S(=O)(=O)c2ccccc2)cc2c(=O)n3ccccc3nc2n1C1CCCC1,30*,-17,-8,-16,-4,15,-22,-14
COc1ccc(S(=O)(=O)N2CCOCC2)cc1NC(=O)/C=C/c1ccccc1,x,x,x,x,x,3,x,x
O=C(Nc1cc(S(=O)(=O)N2CCOCC2)ccc1N1CCOCC1)c1ccccc1F,23*,-2,-3,x,x,1,2,3
O=C(CN1C(=O)NC2(CCCCC2)C1=O)Nc1cccc(S(=O)(=O)N2CCCC2)c1,10,-9,-1,x,x,-1,x,x
O=c1c2ccccc2oc2ccc(NCCCn3ccnc3)cc12,-14,-8,15,-3,-12,10,x,x
CC(=O)c1ccc(NC(=S)N2CCN(c3cccc(Cl)c3)CC2)cc1,4,6,26,-9,-4,-2,x,x
CC1(C)CC(=O)C(C=Nc2ccc3c(c2)OCO3)=C(O)C1,-1,-7,-11,-8,-10,-8,x,x
O=C(COC(=O)c1cc(Br)ccc1O)Nc1ccc2c(c1)OCO2,3,-2,2,x,x,4,x,x
CC(=O)c1ccc(-c2cccs2)s1,29*,24,3,0,11,5,-20,-13
COc1ccc(CCNC(=O)COc2ccc3c(C)cc(=O)oc3c2)cc1OC,0,-3,-2,-4,8,-5,x,x
Cc1ccc2c(c1)nnn2C1CCN(S(=O)(=O)c2ccc(C(=O)N(C)C)cc2)CC1,6,6,7,3,4,-1,x,x
